Data reported in PMC4832308 (Cancer, 2015).
Converted amounts (≈) assume the structure as drawn. “And” between values parts separate entries of the source, which are not always exact repeats. Equal entries are not always repeated.

What was measured:
[1] = urine pharmacokinetics in patients; details: human, in vivo
[2] = plasma pharmacokinetics in patients; format: in vivo, human
[3] = tested on: patients with advanced solid tumors or multiple myeloma; assay: phase 1 dose escalation: preliminary efficacy; format: in vivo, human
Method in brief: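 Single dose on day −1, then oral daily dosing after a ≥6-h fast in 28-day cycles until progression. Tumors were imaged by CT or MRI. Response was scored by RECIST 1.1, international uniform criteria for myeloma, or revised high-grade glioma criteria. Evaluable patients were eligible, completed ≥1 cycle, and had baseline plus ≥1 postbaseline assessment. Disease control rate was given with a 90% confidence interval.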

p4EBP1 = assay: blood biomarker analysis by flow cytometry and PK/PD modeling; format: in vivo, human
Method in brief: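 Sodium-heparin patient whole blood, taken predose and 1.5–5 h postdose: 1 h at 37°C, 15-min anti-IgD plus LPS stimulation, lyse/fix, methanol overnight at −80°C, then CD3/CD14/CD20 and phospho-staining and flow cytometry. Bead-calibrated MFI reported as ERF. Baseline-relative change vs plasma drug (chiral LC-MS) was fitted by a direct inhibitory NONMEM model for EC50: p4EBP1 in T cells, pS6RP in B cells and monocytes.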

CO[C@H]1CC[C@H](N2C(=O)CNc3ncc(-c4ccc(C(C)(C)O)nc4)nc32)CC1 [CC‐223]
fraction excreted unchanged in urine [1]: < 0.2% | renal clearance [1]: negligible | dose dependence of Cmax and AUC from time 0 to infinity ([2]; 30‐ to 60‐mg dose range, single or multiple doses): dose‐proportional | half-life ([2]; human, plasma, oral): 4.86 to 5.64 h | ratio of AUC0‐24 between day 15 and day 1 ([2]; multiple dosing): ≤ 22% | complete response ([3]; 20 patients evaluable for efficacy): No patient had a complete response | patients with stable disease ([3]; across ≥15 mg/d cohorts): 8 patients | patients with progressive disease ([3]; best response): 12 patients | duration of partial response / disease control ([3]; breast cancer patient with PR, 30‐mg/d cohort): 220 days | disease control duration ([3]; breast cancer patient with SD): 168 days | partial response rate ([3]; breast cancer patient, 30‐mg/d cohort): 3.6% | patients with reduction in target lesions ([3]; in addition to the PR): 5 patients | patients with SD >100 days ([3]; in vivo): 5 patients | patients with disease control durations of >100 days ([3]; in vivo): Six | best overall response rate per investigator ([3]; safety population): 3.6% | disease control rate ([3]; safety population): 32% and 32.1% | stable disease rate ([3]; safety population): 29% | p4EBP1 inhibition in blood cells (p4EBP1; 30‐, 45‐, and 60‐mg dose levels, 3 hours on treatment): > 40% | EC50 (p4EBP1; Homo sapiens, T-cell, read-out: EC50 for p4EBP1 inhibition): 0.113 mg/L (≈ 0.284 µM)
